Laboratory results taken from the EternaBench riboswitch data.

Test system: MS2 coat protein
Test: apparent Kd, MS2 coat protein; higher = weaker binding; RNA-MaP array; tryptophan 2.4 mM where present
Method in brief: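 Two titrations, one without ligand and one with constant ligand, were run with SNAP-549-labelled MS2 coat protein from 0.7 or 1.5 nM, doubling to 3 µM. The targets were designs transcribed by stalled E. coli RNA polymerase on Illumina sequencing-chip clusters, in 100 mM Tris-HCl pH 7.5, 80 mM KCl, 4 mM MgCl2, BSA, DTT, yeast tRNA and Tween-20. The apparent Kd is the median of filtered per-cluster binding-curve fits, with green signal normalised to red-channel RNA signal and control-cluster median Fmax.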

[1] = designed as: OFF switch for tryptophan, no ligand
[2] = ligand present: tryptophan, designed as: OFF switch for tryptophan
[3] = designed as: ON switch for tryptophan, no ligand
[4] = ligand present: tryptophan, designed as: ON switch for tryptophan

Sequence	apparent Kd [1] [nM]	apparent Kd [2] [nM]	apparent Kd [3] [nM]	apparent Kd [4] [nM]
UCGUGCAGAGCGGCCGCCACUGUAUUGCGUGCGGAUGACGGAACAUGAGGAUCACCCAUGUUGUUUAGGACCGGGCUUGCCACCA	12.7	13.9	–	–
ACAUGAGGAUCACCCAUGUGUGUAAAUCCUCGAGGACCGGUACGGCCGCCACUCGAUUGAGUGUAAGUUGAAUGUAACAUUCAAC	–	–	96.2	30.1
AACGAGUGGCGGCCAUUGGGUGAUCCUCUACGAGGACCGGUACGGCCGCCACUCGAUAACAUGAGGAUCACCCAUGUGCCGAUAA	124	133	–	–
CUCAUCCACGCGGCCGCCACUAUAUUGUGGUGUGAAUGUGACGUAUUACAUGAGGAUCACCCAUGUAGGACCGGGCGUGGAUGAG	75.4	168	–	–
GGUUACUCUACGGCCGCCACUGAAAAGUAAAUAUUAAUGUACAUGACAUGAGGAUCACCCAUGUACAGGACCGGGUAGUGUAACC	–	–	84.2	21.5
CCGGCCAAUUAGAAAUUAAUUGGCCGGAAACGAGGACCGGUACGGCCGCCACUCGUGGCGGGAGAAACAUGAGGAUCACCCAUGU	40	26	–	–
UGUGUAAUUGUCUGGUAGAUUUAUUUUUUUCGAGGACCGGUACGGCCGCCACUCGUUAUUUACAUGAGGAUCACCCAUGUUAGCU	12.9	12.9	–	–
AUUCAUGGAAACAUGACAUACAUAUCCGGUCGAGGACCGGUACGGCCGCCACUCGUUUGGAGGCACAUGAGGAUCACCCAUGUUA	–	–	23.9	25.9
AGCACGGUGAUGGUAGCCGGACGAUAAGUACGAGGACCGGUACGGCCGCCACUCGAAGUCCUACGACAUGAGGAUCACCCAUGUA	–	–	33.2	37.9
GUGUACAUGAGGAUCACCCAUGUCGAGUUACGAGGACCGGUACGGCCGCCACUCGGCGGCUCGACACGGAUAGCGAUGCGUUGCU	43.6	110	–	–
ACGGAUCGGAAACGAUCCGCGGCGCGGGUGCGAGGACCGGUACGGCCGCCACUCGGGUAACAUGAGGAUCACCCAUGUCCGAUUU	101	304	–	–
CUAGACUGUGCGGCCGCCACUGGCUCAUCCUGCAUUACAUGAGGAUCACCCAUGUUGCGGCCUCCCAGGACCGGGCAUAGUCUGC	–	–	329	105
GGUAACUCUACGGCCGCCACUGAACAUGAGGAUCACCCAUGUAAUGUUCAGAUUUUUUUUUUUUACAGGACCGGGUAGUGUUACC	–	–	178	118
CCAUCUACAUCGGCCGCCACUGAACCAAGGAGACAUGAGGAUCACCCAUGUAUGGGAAACCAUCAUAGGACCGGGAUGAUCUACC	–	–	113	122
AGGUACGGAAUCCUCAUGUAGUCGUACCAACGAGGACCGGUACGGCCGCCACUCGAAUAAACAUGAGGAUCACCCAUGUAAUAAU	–	–	34.4	19.7
AGUUCCAGGUCGGCCGCCACUGGCGUGGCCGGUCCUCGGACUUACAUGAGGAUCACCCAUGUGAACAGGACCGGGACCGCAUGGG	36.9	28.7	–	–
ACCGAAAGCUCACAUGAGGAUCACCCAUGUCGAGGACCGGUACGGCCGCCACUCGGCAAAUAUAAGGGUGGACGCGUCUCUGCGU	39	79.8	–	–
GGCACAUAGUCGGCCGCCACUAGUGGGAAAUGGGAGAACAUGAGGAUCACCCAUGUAGCGUAGCCUAGGACCGGGACUAUGUGCC	160	156	–	–
GGAGUAGGAAACUAUUCCAAUCCUCGUGAACGAGGACCGGUACGGCCGCCACUCGAUAAAUAAAUACAUGAGGAUCACCCAUGUA	24.4	50.2	–	–
UAUCGUCAGACGGCCGCCACUAGUACAUGAGGAUCACCCAUGUAGGUCCUAGAUUCCUCAUGAUCUAGGACCGGGUCUGACGAAU	39	23	–	–
GGGACAUGAGGAUCACCCAUGUACCGGUCCCGAGGACCGGUACGGCCGCCACUCGAUGACCUCAUAGUCUGCCUGAGCAGCAGAC	–	–	41.3	119
CAUGGCUGUGCGGCCGCCACUGGCUCAUCCUGCAUUACAUGAGGAUCACCCAUGUUGCGGCCUCCCAGGACCGGGCAUAGCCUGA	–	–	300	139
AAAAUAAAAUAAAAGGUGGAAAUAAGGCGGCGAGGACCGGUACGGCCGCCACUCGCGUACAUGAGGAUCACCCAUGUCUGAAAAU	–	–	22.4	27.4
AGAUUCGACACGGCCGCCACUUGUGGUGGAUUAUCCUGUGUCGAACAUGAGGAUCACCCAUGUACAAGGACCGGGUGUUGAGUCU	136	73.9	–	–
GGUAUGUAUUCGGAAACGAAUGCAUACCAACGAGGACCGGUACGGCCGCCACUCGGGCCGUGAUCACAUGAGGAUCACCCAUGUA	40.2	92.7	–	–
